Results: ChEMBL document CHEMBL4689842, “EUbOPEN Chemogenomics Library wave 1” (2021)

System: U2OS
Assay: Multiplex assay against U2OS
Format: toxicity, cell-based
Settings: human
How it was run: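 Per cents of healthy-nucleus cells form the tubulin, mitochondrial-mass and membrane-permeability phenotype values. Live cells were stained at seeding with Hoechst33342, BioTracker Green Microtubule Cytoskeleton Dye, MitoTracker Red and Annexin V Alexa Fluor 680. After compound addition they were imaged on a CQ1 microscope at 37°C and 5% CO2, and CellPathfinder machine-learning gating split them into Hoechst high-intensity objects or normal cells, normal cells into healthy, pyknosed or fragmented nuclei, and pyknosed cells into mitotic or apoptotic.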

[1] = 12 h, 1 µM, compound concentration 1 uM, replicate 1
[2] = 12 h, 1 µM, compound concentration 1 uM, replicate 2
[3] = 12 h, 10 µM, compound concentration 10 uM, replicate 1
[4] = 12 h, 10 µM, compound concentration 10 uM, replicate 2
[5] = 24 h, 1 µM, compound concentration 1 uM, replicate 1
[6] = 24 h, 1 µM, compound concentration 1 uM, replicate 2
[7] = 24 h, 10 µM, compound concentration 10 uM, replicate 1
[8] = 24 h, 10 µM, compound concentration 10 uM, replicate 2
[9] = 48 h, 1 µM, compound concentration 1 uM, replicate 1
[10] = 48 h, 1 µM, compound concentration 1 uM, replicate 2
[11] = 48 h, 10 µM, compound concentration 10 uM, replicate 1
[12] = 48 h, 10 µM, compound concentration 10 uM, replicate 2

In the case of `COc1ccc(-c2ccc3c(N4CCOCC4)nc(N4C[C@@H](C)O[C@@H](C)C4)nc3n2)cc1CO` [Ku-0063794], the “Population Apoptotic (%)” value [1] is reported as 36%, the “Population Fragmented Nuclei (%)” value [1] is reported as 7% and the “Population Healthy Nuclei (%)” value [1] is reported as 87%. For the same compound, the “Population Hoechst High Intensity Objects (%)” value [1] was 0%, the “Population Membrane Permeable-Phenotype (%)” value [1] was 8% and the “Population Mitochondria Different-Phenotype (%)” value [1] was 19%. For the same compound, the “Population Mitotic Cells (%)” value [1] was 63%, the “Population Normal (%)” value [1] was 99% and the “Population Pyknosed Nuclei (%)” value [1] was 5%. For the same compound, the “Population Tubulin-Different-Phenotype (%)” value [1] was 22%, the “Total Cell Count” value [1] was 158 and the “Population Apoptotic (%)” value [2] was 62%. For the same compound, the “Population Fragmented Nuclei (%)” value [2] was 11%, the “Population Healthy Nuclei (%)” value [2] was 83% and the “Population Hoechst High Intensity Objects (%)” value [2] was 7%. The “Population Membrane Permeable-Phenotype (%)” value [2] was 4%, the “Population Mitochondria Different-Phenotype (%)” value [2] was 20% and the “Population Mitotic Cells (%)” value [2] was 37%. The “Population Normal (%)” value [2] was 92%, the “Population Tubulin-Different-Phenotype (%)” value [2] was 30% and the “Total Cell Count” value [2] was 91. For the same compound, the “Population Apoptotic (%)” value [3] was 69%, the “Population Fragmented Nuclei (%)” value [3] was 34% and the “Population Healthy Nuclei (%)” value [3] was 61%. The “Population Hoechst High Intensity Objects (%)” value [3] was 31%, the “Population Membrane Permeable-Phenotype (%)” value [3] was 20% and the “Population Mitochondria Different-Phenotype (%)” value [3] was 6%. The “Population Mitotic Cells (%)” value [3] was 30%, the “Population Normal (%)” value [3] was 68% and the “Population Pyknosed Nuclei (%)” value [3] was 4%. The “Population Tubulin-Different-Phenotype (%)” value [3] was 11%, the “Total Cell Count” value [3] was 221 and the “Population Apoptotic (%)” value [4] was 33%. For the same compound, the “Population Fragmented Nuclei (%)” value [4] was 37%, the “Population Healthy Nuclei (%)” value [4] was 57% and the “Population Hoechst High Intensity Objects (%)” value [4] was 37%. For the same compound, the “Population Membrane Permeable-Phenotype (%)” value [4] was 8%, the “Population Mitochondria Different-Phenotype (%)” value [4] was 11% and the “Population Mitotic Cells (%)” value [4] was 66%. The “Population Normal (%)” value [4] was 62%, the “Total Cell Count” value [4] was 164 and the “Population Apoptotic (%)” value [5] was 46%. The “Population Fragmented Nuclei (%)” value [5] was 7%, the “Population Healthy Nuclei (%)” value [5] was 88% and the “Population Hoechst High Intensity Objects (%)” value [5] was 0%. The “Population Membrane Permeable-Phenotype (%)” value [5] was 6%, the “Population Mitochondria Different-Phenotype (%)” value [5] was 19% and the “Population Mitotic Cells (%)” value [5] was 53%. For the same compound, the “Population Normal (%)” value [5] was 99%, the “Population Pyknosed Nuclei (%)” value [5] was 4% and the “Population Tubulin-Different-Phenotype (%)” value [5] was 22%. The “Total Cell Count” value [5] was 173, the “Population Apoptotic (%)” value [6] was 16% and the “Population Fragmented Nuclei (%)” value [6] was 10%. For the same compound, the “Population Healthy Nuclei (%)” value [6] was 86%, the “Population Hoechst High Intensity Objects (%)” value [6] was 7% and the “Population Membrane Permeable-Phenotype (%)” value [6] was 7%. For the same compound, the “Population Mitochondria Different-Phenotype (%)” value [6] was 34%, the “Population Mitotic Cells (%)” value [6] was 83% and the “Population Normal (%)” value [6] was 92%. For the same compound, the “Population Pyknosed Nuclei (%)” value [6] was 3%, the “Population Tubulin-Different-Phenotype (%)” value [6] was 31% and the “Total Cell Count” value [6] was 93. The “Population Apoptotic (%)” value [7] was 60%, the “Population Fragmented Nuclei (%)” value [7] was 31% and the “Population Healthy Nuclei (%)” value [7] was 63%. The “Population Hoechst High Intensity Objects (%)” value [7] was 35%, the “Population Membrane Permeable-Phenotype (%)” value [7] was 15% and the “Population Mitochondria Different-Phenotype (%)” value [7] was 4%. For the same compound, the “Population Mitotic Cells (%)” value [7] was 40%, the “Population Normal (%)” value [7] was 64% and the “Population Pyknosed Nuclei (%)” value [7] was 4%. The “Population Tubulin-Different-Phenotype (%)” value [7] was 9%, the “Total Cell Count” value [7] was 298 and the “Population Apoptotic (%)” value [8] was 31%. The “Population Fragmented Nuclei (%)” value [8] was 39%, the “Population Healthy Nuclei (%)” value [8] was 53% and the “Population Hoechst High Intensity Objects (%)” value [8] was 38%. For the same compound, the “Population Membrane Permeable-Phenotype (%)” value [8] was 7%, the “Population Mitochondria Different-Phenotype (%)” value [8] was 9% and the “Population Mitotic Cells (%)” value [8] was 68%. For the same compound, the “Population Normal (%)” value [8] was 61%, the “Population Pyknosed Nuclei (%)” value [8] was 6% and the “Population Tubulin-Different-Phenotype (%)” value [8] was 7%. For the same compound, the “Total Cell Count” value [8] was 197.

With `CN1CCC(=C2c3ccccc3CC(=O)c3sccc32)CC1.O=C(O)/C=C/C(=O)O` [KETOTIFEN FUMARATE] the “Population Apoptotic (%)” value [1] was 63%, the “Population Fragmented Nuclei (%)” value [1] was 10% and the “Population Healthy Nuclei (%)” value [1] was 75%. For the same compound, the “Population Hoechst High Intensity Objects (%)” value [1] was 5%, the “Population Membrane Permeable-Phenotype (%)” value [1] was 15% and the “Population Mitochondria Different-Phenotype (%)” value [1] was 19%. The “Population Mitotic Cells (%)” value [1] was 36%, the “Population Normal (%)” value [1] was 94% and the “Population Pyknosed Nuclei (%)” value [1] was 13%. For the same compound, the “Population Tubulin-Different-Phenotype (%)” value [1] was 19%, the “Total Cell Count” value [1] was 178 and the “Population Apoptotic (%)” value [2] was 75%. For the same compound, the “Population Fragmented Nuclei (%)” value [2] was 6%, the “Population Healthy Nuclei (%)” value [2] was 87% and the “Population Membrane Permeable-Phenotype (%)” value [2] was 10%. For the same compound, the “Population Mitochondria Different-Phenotype (%)” value [2] was 12%, the “Population Mitotic Cells (%)” value [2] was 25% and the “Population Pyknosed Nuclei (%)” value [2] was 6%. The “Population Tubulin-Different-Phenotype (%)” value [2] was 9%, the “Total Cell Count” value [2] was 56 and the “Population Apoptotic (%)” value [3] was 52%. The “Population Fragmented Nuclei (%)” value [3] was 15%, the “Population Healthy Nuclei (%)” value [3] was 62% and the “Population Hoechst High Intensity Objects (%)” value [3] was 5%. For the same compound, the “Population Membrane Permeable-Phenotype (%)” value [3] was 15%, the “Population Mitochondria Different-Phenotype (%)” value [3] was 90% and the “Population Mitotic Cells (%)” value [3] was 48%. For the same compound, the “Population Normal (%)” value [3] was 94%, the “Population Pyknosed Nuclei (%)” value [3] was 21% and the “Population Tubulin-Different-Phenotype (%)” value [3] was 97%. The “Total Cell Count” value [3] was 167, the “Population Apoptotic (%)” value [4] was 33% and the “Population Fragmented Nuclei (%)” value [4] was 2%. The “Population Healthy Nuclei (%)” value [4] was 75%, the “Population Hoechst High Intensity Objects (%)” value [4] was 1% and the “Population Mitotic Cells (%)” value [4] was 66%. For the same compound, the “Population Normal (%)” value [4] was 98%, the “Population Pyknosed Nuclei (%)” value [4] was 22% and the “Population Tubulin-Different-Phenotype (%)” value [4] was 95%. The “Total Cell Count” value [4] was 67, the “Population Apoptotic (%)” value [5] was 48% and the “Population Healthy Nuclei (%)” value [5] was 77%. The “Population Hoechst High Intensity Objects (%)” value [5] was 5%, the “Population Membrane Permeable-Phenotype (%)” value [5] was 8% and the “Population Mitochondria Different-Phenotype (%)” value [5] was 16%. For the same compound, the “Population Mitotic Cells (%)” value [5] was 52%, the “Population Normal (%)” value [5] was 94% and the “Population Pyknosed Nuclei (%)” value [5] was 14%. For the same compound, the “Population Tubulin-Different-Phenotype (%)” value [5] was 11%, the “Total Cell Count” value [5] was 180 and the “Population Apoptotic (%)” value [6] was 100%. The “Population Fragmented Nuclei (%)” value [6] was 8%, the “Population Healthy Nuclei (%)” value [6] was 86% and the “Population Hoechst High Intensity Objects (%)” value [6] was 7%. The “Population Membrane Permeable-Phenotype (%)” value [6] was 9%, the “Population Mitochondria Different-Phenotype (%)” value [6] was 10% and the “Population Mitotic Cells (%)” value [6] was 0%. For the same compound, the “Population Normal (%)” value [6] was 92%, the “Population Pyknosed Nuclei (%)” value [6] was 5% and the “Population Tubulin-Different-Phenotype (%)” value [6] was 4%. The “Total Cell Count” value [6] was 64, the “Population Apoptotic (%)” value [7] was 62% and the “Population Fragmented Nuclei (%)” value [7] was 14%. The “Population Healthy Nuclei (%)” value [7] was 59%, the “Population Hoechst High Intensity Objects (%)” value [7] was 6% and the “Population Membrane Permeable-Phenotype (%)” value [7] was 5%. For the same compound, the “Population Mitochondria Different-Phenotype (%)” value [7] was 96%, the “Population Mitotic Cells (%)” value [7] was 37% and the “Population Normal (%)” value [7] was 93%. For the same compound, the “Population Pyknosed Nuclei (%)” value [7] was 25%, the “Population Tubulin-Different-Phenotype (%)” value [7] was 85% and the “Total Cell Count” value [7] was 186. For the same compound, the “Population Apoptotic (%)” value [8] was 59%, the “Population Fragmented Nuclei (%)” value [8] was 6% and the “Population Healthy Nuclei (%)” value [8] was 66%. The “Population Hoechst High Intensity Objects (%)” value [8] was 2%, the “Population Membrane Permeable-Phenotype (%)” value [8] was 22% and the “Population Mitochondria Different-Phenotype (%)” value [8] was 98%. For the same compound, the “Population Mitotic Cells (%)” value [8] was 40%, the “Population Normal (%)” value [8] was 97% and the “Population Pyknosed Nuclei (%)” value [8] was 27%. For the same compound, the “Population Tubulin-Different-Phenotype (%)” value [8] was 88%, the “Total Cell Count” value [8] was 80 and the “Population Apoptotic (%)” value [9] was 40%. For the same compound, the “Population Fragmented Nuclei (%)” value [9] was 4%, the “Population Healthy Nuclei (%)” value [9] was 86% and the “Population Hoechst High Intensity Objects (%)” value [9] was 4%. For the same compound, the “Population Membrane Permeable-Phenotype (%)” value [9] was 5%, the “Population Mitochondria Different-Phenotype (%)” value [9] was 13% and the “Population Mitotic Cells (%)” value [9] was 59%. The “Population Normal (%)” value [9] was 95%, the “Population Pyknosed Nuclei (%)” value [9] was 8% and the “Population Tubulin-Different-Phenotype (%)” value [9] was 11%. The “Total Cell Count” value [9] was 182, the “Population Apoptotic (%)” value [10] was 28% and the “Population Fragmented Nuclei (%)” value [10] was 8%. For the same compound, the “Population Healthy Nuclei (%)” value [10] was 80%, the “Population Hoechst High Intensity Objects (%)” value [10] was 2% and the “Population Membrane Permeable-Phenotype (%)” value [10] was 4%. For the same compound, the “Population Mitochondria Different-Phenotype (%)” value [10] was 9%, the “Population Mitotic Cells (%)” value [10] was 71% and the “Population Normal (%)” value [10] was 97%. For the same compound, the “Population Pyknosed Nuclei (%)” value [10] was 11%, the “Population Tubulin-Different-Phenotype (%)” value [10] was 7% and the “Total Cell Count” value [10] was 63. The “Population Apoptotic (%)” value [11] was 66%, the “Population Fragmented Nuclei (%)” value [11] was 12% and the “Population Healthy Nuclei (%)” value [11] was 60%. The “Population Membrane Permeable-Phenotype (%)” value [11] was 9%, the “Population Mitochondria Different-Phenotype (%)” value [11] was 70% and the “Population Mitotic Cells (%)” value [11] was 33%. The “Population Pyknosed Nuclei (%)” value [11] was 27%, the “Population Tubulin-Different-Phenotype (%)” value [11] was 72% and the “Total Cell Count” value [11] was 263. For the same compound, the “Population Apoptotic (%)” value [12] was 57%, the “Population Fragmented Nuclei (%)” value [12] was 7% and the “Population Healthy Nuclei (%)” value [12] was 63%. The “Population Hoechst High Intensity Objects (%)” value [12] was 7%, the “Population Membrane Permeable-Phenotype (%)” value [12] was 16% and the “Population Mitochondria Different-Phenotype (%)” value [12] was 75%. The “Population Mitotic Cells (%)” value [12] was 42%, the “Population Normal (%)” value [12] was 92% and the “Population Pyknosed Nuclei (%)” value [12] was 29%. The “Population Tubulin-Different-Phenotype (%)” value [12] was 78% and the “Total Cell Count” value [12] was 130.
